{"source": "ChEMBL document CHEMBL1135969", "about": "“Discovery of an opioid kappa receptor selective pure antagonist from a library of N-substituted 4beta-methyl-5-(3-hydroxyphenyl)morphans” (J Med Chem, 2002)", "key": {"[1]": {"molecular_target": "Opioid receptors; delta & kappa (Homo sapiens) (UniProt P41145+P41143)", "sequence (P41143 whole entry, looked up)": "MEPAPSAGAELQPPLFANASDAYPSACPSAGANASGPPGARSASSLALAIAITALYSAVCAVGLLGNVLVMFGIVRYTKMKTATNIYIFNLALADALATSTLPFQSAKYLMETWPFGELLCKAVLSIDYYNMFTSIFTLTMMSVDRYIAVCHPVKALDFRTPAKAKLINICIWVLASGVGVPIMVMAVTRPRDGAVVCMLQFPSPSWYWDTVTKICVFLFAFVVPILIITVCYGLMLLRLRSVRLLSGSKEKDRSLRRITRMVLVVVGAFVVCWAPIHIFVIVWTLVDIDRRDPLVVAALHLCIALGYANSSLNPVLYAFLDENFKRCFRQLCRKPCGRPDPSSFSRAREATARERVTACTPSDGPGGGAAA", "sequence (P41145 whole entry, looked up)": "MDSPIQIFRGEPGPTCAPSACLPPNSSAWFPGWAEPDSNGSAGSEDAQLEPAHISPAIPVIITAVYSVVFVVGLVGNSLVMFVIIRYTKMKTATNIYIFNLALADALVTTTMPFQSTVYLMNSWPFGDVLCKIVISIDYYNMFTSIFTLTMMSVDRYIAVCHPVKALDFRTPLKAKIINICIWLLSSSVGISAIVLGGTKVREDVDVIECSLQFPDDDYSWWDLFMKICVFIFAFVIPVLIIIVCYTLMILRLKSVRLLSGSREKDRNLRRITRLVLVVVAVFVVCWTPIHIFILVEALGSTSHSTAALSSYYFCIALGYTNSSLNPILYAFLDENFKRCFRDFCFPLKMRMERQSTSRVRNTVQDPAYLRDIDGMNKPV", "assay": "Selectivity ratio of Ki at delta opioid receptor to Ki at kappa opioid receptor", "assay_type": "protein assay"}, "[2]": {"molecular_target": "Opioid receptors; mu & delta (Homo sapiens) (UniProt P41143+P35372)", "sequence (P35372 whole entry, looked up)": "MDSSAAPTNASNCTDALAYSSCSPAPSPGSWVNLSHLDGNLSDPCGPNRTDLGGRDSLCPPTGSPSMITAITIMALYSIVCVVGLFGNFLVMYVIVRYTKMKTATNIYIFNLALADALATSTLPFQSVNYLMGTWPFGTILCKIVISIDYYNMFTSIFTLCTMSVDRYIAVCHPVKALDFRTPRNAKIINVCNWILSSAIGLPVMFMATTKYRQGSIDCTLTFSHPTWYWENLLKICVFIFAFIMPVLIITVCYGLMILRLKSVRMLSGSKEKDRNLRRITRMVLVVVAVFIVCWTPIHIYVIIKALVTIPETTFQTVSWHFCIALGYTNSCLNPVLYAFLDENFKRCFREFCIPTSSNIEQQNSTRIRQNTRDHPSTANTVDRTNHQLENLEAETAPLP", "sequence (P41143 whole entry, looked up)": "as the sequence (P41143 whole entry, looked up) above", "assay": "Selectivity ratio of Ki at mu opioid receptor to Ki at kappa opioid receptor", "assay_type": "protein assay"}, "[3]": {"molecular_target": "Delta-type opioid receptor (Homo sapiens) (UniProt P41143)", "sequence (P41143 whole entry)": "as the sequence (P41143 whole entry, looked up) above", "conditions": "CHO"}, "[4]": {"molecular_target": "Kappa-type opioid receptor (Homo sapiens) (UniProt P41145)", "sequence (P41145 whole entry)": "as the sequence (P41145 whole entry, looked up) above", "conditions": "CHO"}, "[5]": {"molecular_target": "Mu-type opioid receptor (Homo sapiens) (UniProt P35372)", "sequence (P35372 whole entry)": "as the sequence (P35372 whole entry, looked up) above", "conditions": "CHO"}, "Mu-type opioid receptor": {"molecular_target": "Mu-type opioid receptor (Rattus norvegicus, UniProt P33535)", "sequence (P33535 whole entry)": "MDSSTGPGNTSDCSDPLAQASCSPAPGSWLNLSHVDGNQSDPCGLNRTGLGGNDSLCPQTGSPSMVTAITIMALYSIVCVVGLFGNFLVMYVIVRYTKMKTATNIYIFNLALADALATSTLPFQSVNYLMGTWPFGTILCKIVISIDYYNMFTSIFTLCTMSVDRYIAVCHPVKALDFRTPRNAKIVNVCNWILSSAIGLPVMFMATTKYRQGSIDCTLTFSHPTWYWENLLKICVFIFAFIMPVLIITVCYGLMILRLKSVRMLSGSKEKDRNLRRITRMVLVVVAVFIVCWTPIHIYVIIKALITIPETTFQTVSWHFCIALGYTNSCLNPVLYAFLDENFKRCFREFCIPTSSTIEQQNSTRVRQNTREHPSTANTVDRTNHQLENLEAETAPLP", "assay": "Ability to displace [3H]DAMGO from Opioid receptor mu 1 of rat brain", "assay_type": "tissue-based", "procedure,_shortened": "(§1)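 Radioligand displacement binding giving Ki values. Rat brain tissue was used for the μ site (tritiated μ-selective ligand) and the δ site ([3H]DADLE, δ-selective). Guinea pig brain tissue was used for the κ site ([3H]U69,593, a κ-selective agonist).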"}, "[6]": {"molecular_target": "Kappa-type opioid receptor (Cavia porcellus, UniProt P41144)", "sequence (P41144 whole entry)": "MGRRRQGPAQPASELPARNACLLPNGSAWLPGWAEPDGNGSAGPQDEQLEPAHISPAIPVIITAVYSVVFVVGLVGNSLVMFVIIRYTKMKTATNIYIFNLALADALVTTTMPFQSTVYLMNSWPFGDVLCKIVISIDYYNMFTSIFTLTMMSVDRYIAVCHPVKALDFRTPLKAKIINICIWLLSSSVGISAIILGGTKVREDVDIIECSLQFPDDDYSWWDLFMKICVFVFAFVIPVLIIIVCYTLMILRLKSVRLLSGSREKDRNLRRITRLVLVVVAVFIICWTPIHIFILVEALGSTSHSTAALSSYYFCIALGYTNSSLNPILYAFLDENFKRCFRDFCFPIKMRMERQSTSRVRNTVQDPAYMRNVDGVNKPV", "assay": "Ability to displace [3H]U-69593 from Opioid receptor kappa 1 of guinea pig brain", "procedure,_shortened": "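Competitive radioligand binding in guinea pig brain tissue, using tritiated U69,593, a κ-selective agonist, as the displaced ligand. Affinity is reported as Ki.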"}, "[7]": {"molecular_target": "Delta-type opioid receptor (Rattus norvegicus, UniProt P33533)", "sequence (P33533 whole entry)": "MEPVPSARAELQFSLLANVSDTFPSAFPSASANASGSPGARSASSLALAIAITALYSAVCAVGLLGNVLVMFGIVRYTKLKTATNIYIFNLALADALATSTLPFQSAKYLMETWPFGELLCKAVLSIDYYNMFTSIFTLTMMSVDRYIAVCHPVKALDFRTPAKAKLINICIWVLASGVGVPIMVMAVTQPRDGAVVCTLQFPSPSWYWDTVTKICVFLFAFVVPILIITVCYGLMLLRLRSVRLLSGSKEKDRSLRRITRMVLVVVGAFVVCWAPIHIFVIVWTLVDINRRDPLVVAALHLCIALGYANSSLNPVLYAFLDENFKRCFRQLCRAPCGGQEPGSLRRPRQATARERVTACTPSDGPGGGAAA", "assay": "Ability to displace [3H]DADLE from Opioid receptor delta 1 of rat brain", "assay_type": "tissue-based", "procedure,_shortened": "as §1"}}}
{"molecule": "CC1CN(CCCc2ccccc2)C2C[C@H](N)CC1(c1cccc(O)c1)C2", "note": "(single isomer, unassigned; (-)) [listing 1 of 2 here]", "values": [{"measurement": "Ratio", "setting": "[1]", "value": 0.1}, {"measurement": "Ratio", "setting": "[2]", "value": 0.03}]}
{"molecule": "Oc1ccc2c3c1O[C@H]1c4[nH]c5c(c4C[C@@]4(O)[C@@H](C2)N(CC2CC2)CC[C@]314)C[C@@]1(O)[C@H]2Cc3ccc(O)c4c3[C@@]1(CCN2CC1CC1)[C@H]5O4", "values": [{"measurement": "Ke", "setting": "[3]", "value": 4.6, "unit": "nM"}, {"measurement": "Ke", "setting": "[4]", "value": 0.04, "unit": "nM"}, {"measurement": "Ke", "setting": "[5]", "value": 19, "unit": "nM"}]}
{"molecule": "CC1CN(CCCc2ccccc2)C2C[C@H](N)CC1(c1cccc(O)c1)C2", "note": "(single isomer, unassigned; (+)) [listing 1 of 2 here]", "values": [{"measurement": "Ki", "setting": "Mu-type opioid receptor", "value": 207, "unit": "nM"}, {"measurement": "Ki", "setting": "[6]", "value": 893, "unit": "nM"}, {"measurement": "Ki", "setting": "[7]", "value": 246, "unit": "nM"}]}
{"molecule": "CC1CN(CCCc2ccccc2)C2C[C@H](N)CC1(c1cccc(O)c1)C2", "note": "(single isomer, unassigned; (-)) [listing 2 of 2 here]", "values": [{"measurement": "Ki", "setting": "Mu-type opioid receptor", "value": 3.3, "unit": "nM"}, {"measurement": "Ki", "setting": "[6]", "value": 122, "unit": "nM"}, {"measurement": "Ki", "setting": "[7]", "value": 14.7, "unit": "nM"}]}
{"molecule": "CC1CN(CCCc2ccccc2)C2C[C@H](N)CC1(c1cccc(O)c1)C2", "note": "(single isomer, unassigned; (+)) [listing 2 of 2 here]", "values": [{"measurement": "Ratio", "setting": "[1]", "value": 0.27}, {"measurement": "Ratio", "setting": "[2]", "value": 0.23}]}
